Reference: ChEMBL document CHEMBL2069264, “Halogenated anthraquinones from the marine-derived fungus Aspergillus sp. SCSIO F063” (J Nat Prod, 2012)
Activity calls are given as the source filed them. The calls are words filed in the database; no cut-off is given here.

Assays:
SF-268 = test: Cytotoxicity against human SF268 cells after 72 hrs BY SRB assay; format: functional, cell-based; settings: SF-268, 72 h
Procedure, shortened: (§1)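 Cells seeded at 3 × 10^4 cells/mL (180 μL per well) and preincubated 24 h at 37 °C, 5% CO2. Compound added at various concentrations (20 μL), then 72 h further incubation. Fixed with 50% (w/v) TCA, stained 30 min with 0.4% SRB in 1% acetic acid, washed with 1% acetic acid. Dye dissolved in 10 mM Tris base, OD read at 570 nm. Cisplatin as positive control. Triplicate; IC50 by nonlinear curve fitting.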

MCF7 = test: Cytotoxicity against human MCF7 cells after 72 hrs BY SRB assay; format: functional, cell-based; settings: MCF7, 72 h; procedure, shortened: as §1
NCI-H460 = test: Cytotoxicity against human NCI-H460 cells after 72 hrs BY SRB assay; format: functional, cell-based; settings: NCI-H460, 72 h; procedure, shortened: as §1
Staphylococcus aureus = test: Antimicrobial activity against Staphylococcus aureus ATCC 29213 assessed as diameter of zone of growth inhibition at 10 ug/6 mm disc incubated for 12 hrs by disc diffusion assay; format: functional, organism-based
Procedure, shortened: (§2)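 Bacteria grown 10 h at 37 °C in LB broth as seed cultures, then mixed into LB agar to pour plates. Sterile 6 mm filter disks loaded with 5 μL test solution at 2 μg/μL in DMSO; ampicillin disks (5 μg/μL in DMSO) as positive control. Plates incubated 12 h at 37 °C, then diameter of the growth-inhibition zone around each disk recorded.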

Bacillus thuringiensis = test: Antimicrobial activity against Bacillus thuringiensis ATCC 39765 assessed as diameter of zone of growth inhibition at 10 ug/6 mm disc incubated for 12 hrs by disc diffusion assay; format: functional, organism-based; procedure, shortened: as §2
Bacillus subtilis = test: Antimicrobial activity against Bacillus subtilis ATCC 6633 assessed as diameter of zone of growth inhibition at 10 ug/6 mm disc incubated for 12 hrs by disc diffusion assay; format: functional, organism-based; procedure, shortened: as §2

`CCCCC[C@H](OC)c1c(O)cc2c(c1O)C(=O)c1c(O)cc(O)cc1C2=O` showed an IC50 (SF-268) of 33.6 µM, an IC50 (MCF7) of 35.3 µM and an IC50 (NCI-H460) of 44.2 µM. The “diameter of the inhibition zone (DIZ)” value (Staphylococcus aureus) was “inactive”, the “diameter of the inhibition zone (DIZ)” value (Bacillus thuringiensis) was “inactive” and the “diameter of the inhibition zone (DIZ)” value (Bacillus subtilis) was “inactive”.

Compound `CCCCC[C@H](OCCCC)c1c(O)cc2c(c1O)C(=O)c1c(O)cc(O)cc1C2=O` has an IC50 (SF-268) of 47.2 µM, an IC50 (MCF7) of 40.5 µM and an IC50 (NCI-H460) greater than 50 µM. For the same compound, the “diameter of the inhibition zone (DIZ)” value (Staphylococcus aureus) was “inactive”, the “diameter of the inhibition zone (DIZ)” value (Bacillus thuringiensis) was “inactive” and the “diameter of the inhibition zone (DIZ)” value (Bacillus subtilis) was “inactive”.

`CCCCC[C@H](OCCCC)c1c(O)cc2c(c1O)C(=O)c1c(cc(O)c(Cl)c1O)C2=O` gave an IC50 (SF-268) greater than 50 µM, an IC50 (MCF7) of 49.5 µM and an IC50 (NCI-H460) greater than 50 µM. For the same compound, the “diameter of the inhibition zone (DIZ)” value (Staphylococcus aureus) was “inactive”, the “diameter of the inhibition zone (DIZ)” value (Bacillus thuringiensis) was “inactive” and the “diameter of the inhibition zone (DIZ)” value (Bacillus subtilis) was “inactive”.

With `CCCC/C=C/c1c(O)cc2c(c1O)C(=O)c1c(O)cc(O)cc1C2=O` [AVERYTHRIN] the IC50 (SF-268) was greater than 50 µM, the IC50 (MCF7) was 29.7 µM and the IC50 (NCI-H460) was greater than 50 µM. For the same compound, the “diameter of the inhibition zone (DIZ)” value (Staphylococcus aureus) was “inactive”, the “diameter of the inhibition zone (DIZ)” value (Bacillus thuringiensis) was “inactive” and the “diameter of the inhibition zone (DIZ)” value (Bacillus subtilis) was “inactive”.

`CCCCC[C@H](O)c1c(O)cc2c(c1O)C(=O)c1c(cc(O)c(Cl)c1O)C2=O` showed an IC50 (SF-268) greater than 50 µM, an IC50 (MCF7) of 36.4 µM and an IC50 (NCI-H460) greater than 50 µM. For the same compound, the “diameter of the inhibition zone (DIZ)” value (Staphylococcus aureus) was “inactive”, the “diameter of the inhibition zone (DIZ)” value (Bacillus thuringiensis) was “inactive” and the “diameter of the inhibition zone (DIZ)” value (Bacillus subtilis) was “inactive”.

`CCCCC[C@H](O)c1c(O)cc2c(c1O)C(=O)c1c(O)cc(O)cc1C2=O` was tested, and the IC50 (SF-268) was greater than 50 µM, the IC50 (MCF7) was 45.5 µM and the IC50 (NCI-H460) was greater than 50 µM. For the same compound, the “diameter of the inhibition zone (DIZ)” value (Staphylococcus aureus) was “inactive”, the “diameter of the inhibition zone (DIZ)” value (Bacillus thuringiensis) was “inactive” and the “diameter of the inhibition zone (DIZ)” value (Bacillus subtilis) was “inactive”.

`CCCCC[C@H](O)c1c(O)cc2c(c1O)C(=O)c1c(cc(OC)c(Cl)c1O)C2=O` was tested, and the IC50 (SF-268) was 7.11 µM, the IC50 (MCF7) was 6.64 µM and the IC50 (NCI-H460) was 7.42 µM. For the same compound, the “diameter of the inhibition zone (DIZ)” value (Staphylococcus aureus) was “inactive”, the “diameter of the inhibition zone (DIZ)” value (Bacillus thuringiensis) was “inactive” and the “diameter of the inhibition zone (DIZ)” value (Bacillus subtilis) was “inactive”.

For `CCCC/C=C/c1c(O)cc2c(c1O)C(=O)c1c(cc(OC)c(Cl)c1O)C2=O`, the IC50 (SF-268) was greater than 50 µM, the IC50 (MCF7) was 24.4 µM and the IC50 (NCI-H460) was greater than 50 µM. For the same compound, the “diameter of the inhibition zone (DIZ)” value (Staphylococcus aureus) was “inactive”, the “diameter of the inhibition zone (DIZ)” value (Bacillus thuringiensis) was “inactive” and the “diameter of the inhibition zone (DIZ)” value (Bacillus subtilis) was “inactive”.

Work on `CCCCC[C@H](O)c1c(O)cc2c(c1O)C(=O)c1c(O)cc(OC)cc1C2=O` yielded an IC50 (SF-268) greater than 50 µM, an IC50 (MCF7) greater than 50 µM and an IC50 (NCI-H460) greater than 50 µM. For the same compound, the “diameter of the inhibition zone (DIZ)” value (Staphylococcus aureus) was “inactive”, the “diameter of the inhibition zone (DIZ)” value (Bacillus thuringiensis) was “inactive” and the “diameter of the inhibition zone (DIZ)” value (Bacillus subtilis) was “inactive”.

`CCCCC[C@H](OC)c1c(O)cc2c(c1O)C(=O)c1c(O)cc(OC)cc1C2=O` gave an IC50 (SF-268) greater than 50 µM, an IC50 (MCF7) greater than 50 µM and an IC50 (NCI-H460) greater than 50 µM. The “diameter of the inhibition zone (DIZ)” value (Staphylococcus aureus) was “inactive”, the “diameter of the inhibition zone (DIZ)” value (Bacillus thuringiensis) was “inactive” and the “diameter of the inhibition zone (DIZ)” value (Bacillus subtilis) was “inactive”.

`CCCCC[C@H](O)c1c(O)cc2c(c1O)C(=O)c1c(cc(OC)c(Br)c1O)C2=O` showed an IC50 (SF-268) of 24.7 µM, an IC50 (MCF7) of 25.6 µM and an IC50 (NCI-H460) of 18.9 µM. The “diameter of the inhibition zone (DIZ)” value (Staphylococcus aureus) was “inactive”, the “diameter of the inhibition zone (DIZ)” value (Bacillus thuringiensis) was “inactive” and the “diameter of the inhibition zone (DIZ)” value (Bacillus subtilis) was “inactive”.

`CCCCC[C@H](OC)c1c(O)cc2c(c1O)C(=O)c1c(cc(O)c(Cl)c1O)C2=O` was tested, and the IC50 (SF-268) was 34.1 µM, the IC50 (MCF7) was 26.1 µM and the IC50 (NCI-H460) was 37.2 µM. The “diameter of the inhibition zone (DIZ)” value (Staphylococcus aureus) was “inactive”, the “diameter of the inhibition zone (DIZ)” value (Bacillus thuringiensis) was “inactive” and the “diameter of the inhibition zone (DIZ)” value (Bacillus subtilis) was “inactive”.

In the case of `CCCC/C=C/c1c(O)cc2c(c1O)C(=O)c1c(cc(O)c(Cl)c1O)C2=O`, the IC50 (SF-268) is reported as greater than 50 µM, the IC50 (MCF7) is reported as greater than 50 µM and the IC50 (NCI-H460) is reported as greater than 50 µM. For the same compound, the “diameter of the inhibition zone (DIZ)” value (Staphylococcus aureus) was “inactive”, the “diameter of the inhibition zone (DIZ)” value (Bacillus thuringiensis) was “inactive” and the “diameter of the inhibition zone (DIZ)” value (Bacillus subtilis) was “inactive”.

For `CCCCC[C@H](OC)c1c(O)cc2c(c1O)C(=O)c1c(cc(OC)c(Cl)c1O)C2=O`, the IC50 (SF-268) was greater than 50 µM, the IC50 (MCF7) was greater than 50 µM and the IC50 (NCI-H460) was greater than 50 µM. The “diameter of the inhibition zone (DIZ)” value (Staphylococcus aureus) was “inactive”, the “diameter of the inhibition zone (DIZ)” value (Bacillus thuringiensis) was “inactive” and the “diameter of the inhibition zone (DIZ)” value (Bacillus subtilis) was “inactive”.

Compound `CCCCC[C@H](OC)c1c(O)cc2c(c1O)C(=O)c1c(cc(OC)c(Br)c1O)C2=O` has an IC50 (SF-268) greater than 50 µM, an IC50 (MCF7) greater than 50 µM and an IC50 (NCI-H460) greater than 50 µM. For the same compound, the “diameter of the inhibition zone (DIZ)” value (Staphylococcus aureus) was “inactive”, the “diameter of the inhibition zone (DIZ)” value (Bacillus thuringiensis) was “inactive” and the “diameter of the inhibition zone (DIZ)” value (Bacillus subtilis) was “inactive”.
